Test [1] has as its target T1, Estrogen receptor (Rattus norvegicus) (UniProt P06211+Q62986). Put plainly: Oral estrogenic activity in 21 day old immature ovariectomized rats at 500 ug. It is filed as functional. The gist of the method: (§1)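 Rats dosed orally with compound suspended in 0.5% (carboxymethyl)cellulose, 10 animals per dose, daily for 4 days starting on the day of ovariectomy. Autopsy on the day after the last dose. Read-outs were the increase in uterine weight and cornification of vaginal smears, taken from animals with open vaginas, compared against a standard estrogen.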

The species entered for test [2] is Rattus norvegicus. Kind of test: Antifertility activity measured as minimum protective dose for prevention of pregnancy in rats. The test is classed as functional. Also noted: unit not given here. The gist of the method:
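Oral dosing in adult cycling female rats selected in the proestrous phase, 10 animals per dose, with treatment starting on the day of proestrus.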

For test [3], the target named is T1, Estrogen receptor (Rattus norvegicus). Put plainly: Oral estrogenic activity in 21 day old immature ovariectomized rats at 200 ug. The test is classed as functional. In outline: as §1
Test [4] shares this target. Put plainly: Oral estrogenic activity in 21 day old immature ovariectomized rats at 1000 ug. The test is classed as functional. The gist of the method:
as §1

Test [5] is filed under the species Rattus norvegicus. Kind of test: Separation of antifertility from estrogenic activity in rats was measured. It is filed as functional.
Test [6] addresses T1, Estrogen receptor (Rattus norvegicus).

On to `C=C([C@]1(O)CC[C@H]2[C@@H]3CCc4cc(O)ccc4[C@H]3CC[C@@]21C)[Si](CCCC)(CCCC)CCCC`, for which the Estrogenic potency in test [1] came to 0. Besides, the Antifertility potency in the test listed under Rattus norvegicus [2] is given as 0.

`C[C@]12CC[C@@H]3c4ccc(O)cc4CC[C@H]3[C@@H]1CC[C@@]2(O)/C=C/[Si](c1ccccc1)(c1ccccc1)c1ccccc1` yielded an Estrogenic potency in test [3] of 0. This compound also gave an Antifertility potency in the test filed under Rattus norvegicus [2] of 0.

In test [4], `CCC(C#C[C@]1(O)CC[C@H]2[C@@H]3CCc4cc(O)ccc4[C@H]3CC[C@@]21C)(CC)CC` gave an Estrogenic potency of 0. In the test filed under Rattus norvegicus [2], this compound gave an Antifertility potency of 0.

`C=C([C@]1(O)CC[C@H]2[C@@H]3CCc4cc(O)ccc4[C@H]3CC[C@@]21C)[Si](c1ccccc1)(c1ccccc1)c1ccccc1` came in with an Estrogenic potency in test [3] of 0. In the test filed under Rattus norvegicus [2], this compound yielded an Antifertility potency of 0.

In the case of `CCCC[Si](C=C[C@]1(O)CC[C@H]2[C@@H]3CCc4cc(O)ccc4[C@H]3CC[C@@]21C)(CCCC)CCCC`, the Estrogenic potency in test [4] amounted to 0. The same compound yielded an Antifertility potency in the test listed under Rattus norvegicus [2] of 0.

Regarding `CCC[Si](C)(C)C#C[C@]1(O)CC[C@H]2[C@@H]3CCc4cc(O)ccc4[C@H]3CC[C@@]21C`, the Separation in the test listed under Rattus norvegicus [5] is given as 14. Moreover, the Estrogenic potency in test [6] was found to be 22. Also, the Antifertility potency in the test filed under Rattus norvegicus [2] turned out to be 300.

As to `C[C@]12CC[C@@H]3c4ccc(O)cc4CC[C@H]3[C@@H]1CC[C@@]2(O)C#C[Si](C)(C)CCCCl`, the Separation in the test filed under Rattus norvegicus [5] was 8. This compound also gave an Estrogenic potency in test [6] of 25. Moreover, the Antifertility potency in the test listed under Rattus norvegicus [2] came out at 200.

As for `C[C@]12CC[C@@H]3c4ccc(O)cc4CC[C@H]3[C@@H]1CC[C@@]2(O)C#C[Si](C)(C)CCC#N`, the Separation in the test filed under Rattus norvegicus [5] was 8. Besides, in test [6], the Estrogenic potency is 37. Further, the Antifertility potency in the test listed under Rattus norvegicus [2] was found to be 300.

As for `C[C@]12CC[C@@H]3c4ccc(O)cc4CC[C@H]3[C@@H]1CC[C@@]2(O)C#C[Si](C)(C)CBr`, in the test filed under Rattus norvegicus [5], the Separation turned out to be 7.4. The Estrogenic potency in test [6] amounted to 27. Further, the Antifertility potency in the test listed under Rattus norvegicus [2] came out at 200.

In turn, `C=C[Si](C)(C#C[C@]1(O)CC[C@H]2[C@@H]3CCc4cc(O)ccc4[C@H]3CC[C@@]21C)CC` (some centres undefined) gave a Separation in the test filed under Rattus norvegicus [5] of 11. In test [6], this compound returned an Estrogenic potency of 28. This compound also gave an Antifertility potency in the test listed under Rattus norvegicus [2] of 300.

Regarding `CC(C)[Si](C)(C)C#C[C@]1(O)CC[C@H]2[C@@H]3CCc4cc(O)ccc4[C@H]3CC[C@@]21C`, the Separation in the test listed under Rattus norvegicus [5] came out at 20. Also, the Estrogenic potency in test [6] came to 15. Moreover, the Antifertility potency in the test filed under Rattus norvegicus [2] is 300.

`C[C@]12CC[C@@H]3c4ccc(O)cc4CC[C@H]3[C@@H]1CC[C@@]2(O)C#C[Si](C)(C)Cc1ccccc1` returned a Separation in the test filed under Rattus norvegicus [5] of 25. Besides, in test [6], the Estrogenic potency was 12. The same compound showed an Antifertility potency in the test filed under Rattus norvegicus [2] of 300.

In the case of `C[C@]12CC[C@@H]3c4ccc(O)cc4CC[C@H]3[C@@H]1CC[C@@]2(O)C#C[Si](C)(CCl)CCl`, the Separation in the test listed under Rattus norvegicus [5] turned out to be 4. In test [6], this compound yielded an Estrogenic potency of 39. This compound also displayed an Antifertility potency in the test listed under Rattus norvegicus [2] of 150.

In the test listed under Rattus norvegicus [5], `CCC(C)[Si](C#C[C@]1(O)CC[C@H]2[C@@H]3CCc4cc(O)ccc4[C@H]3CC[C@@]21C)(CC)CC` (some centres undefined) came in with a Separation of 5. Moreover, in test [6], the Estrogenic potency is 57. Also, the Antifertility potency in the test filed under Rattus norvegicus [2] stood at 300.

`CCC[Si](C#C[C@]1(O)CC[C@H]2[C@@H]3CCc4cc(O)ccc4[C@H]3CC[C@@]21C)(CCC)CCC` displayed a Separation in the test listed under Rattus norvegicus [5] of 8. Also, the Estrogenic potency in test [6] amounted to 25. Further, in the test listed under Rattus norvegicus [2], the Antifertility potency is 200.

Compound `C[C@]12CC[C@@H]3c4ccc(O)cc4CC[C@H]3[C@@H]1CC[C@@]2(O)C#C[Si](C)(C)CCC(F)(F)F` came in with a Separation in the test listed under Rattus norvegicus [5] of 8. Further, in test [6], the Estrogenic potency was found to be 19. This compound showed an Antifertility potency in the test filed under Rattus norvegicus [2] of 150.

In turn, `CC(C)(C)C#C[C@]1(O)CC[C@H]2[C@@H]3CCc4cc(O)ccc4[C@H]3CC[C@@]21C` yielded a Separation in the test listed under Rattus norvegicus [5] of 14. Further, the Estrogenic potency in test [6] is 0.07. In the test filed under Rattus norvegicus [2], this compound yielded an Antifertility potency of 1.

`CCC[Si](C#C[C@]1(O)CC[C@H]2[C@@H]3CCc4cc(O)ccc4[C@H]3CC[C@@]21C)(CC)CC` returned a Separation in the test listed under Rattus norvegicus [5] of 8. The compound further yielded an Estrogenic potency in test [6] of 39. In the test listed under Rattus norvegicus [2], this compound came in with an Antifertility potency of 300.

The record behind these values is ChEMBL document CHEMBL1123923, “Steroidal silicon side-chain analogues as potential antifertility agents” (1987).
